In series [1] the test system is Mus musculus. Nature of the series: Toxicity in SCID mouse xenografted with human UKE1 cells assessed as body weight loss at 10 mg/kg, po bid administered for 14 days measured on day 31 (reference value: 7.1%). It is filed as organism-based. To be noted: in vivo, 336 h. Details: dose 10 mg/kg, route oral. In outline:
(§1)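 UKE-1 cells mixed with matrigel implanted subcutaneously in female SCID mice. On day 15, mice randomized at a mean tumor volume of about 150 mm³. Oral gavage twice daily at 3 or 10 mg/kg, or vehicle, for 14 days. Tumor volume and body weight tracked through the dosing phase.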
(Xenograft models place foreign cells or tissue in a host animal.)

Series [2] relates to Mus musculus. In words: In vivo inhibition of Jak2 in po dose3d mouse transfected with mouse BA/F3 cells expressing TEL-Jak2 assessed as inhibition of STAT5 phosphorylation after 6 to 12 hrs by Western blotting analysis. It is filed as functional, organism-based. To be noted: BaF3. In outline: (§2)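 Mice bearing BaF3 TEL-JAK2 cells given a single oral dose of 3, 5 or 10 mg/kg and sacrificed at various times after dosing. Spleen lysates probed for phospho-STAT5 and total STAT5 by Western blot, and pSTAT5 inhibition assessed.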
In general terms: In western blotting, separated proteins are transferred to a membrane and probed.

The subject of series [3] is Mus musculus. In words: In vivo inhibition of Jak2 in mouse transfected with mouse BA/F3 cells expressing TEL-Jak2 assessed as inhibition of STAT5 phosphorylation at 3 mg/kg, po after 8 hrs by Western blotting analysis. It is filed as functional. To be noted: BaF3, 8 h. In a few lines:
as §2

Series [4] relates to Mus musculus. In words: In vivo inhibition of Jak2 in mouse transfected with mouse BA/F3 cells expressing TEL-Jak2 assessed as inhibition of STAT5 phosphorylation at 3 mg/kg, po after 6 hrs by Western blotting analysis. Type of series: functional. To be noted: BaF3, 6 h. In outline:
as §2

Series [5] concerns Mus musculus. In words: In vivo inhibition of Jak2 in mouse transfected with mouse BA/F3 cells expressing TEL-Jak2 assessed as inhibition of STAT5 phosphorylation at 10 mg/kg, po after 12 hrs by Western blotting analysis. Type of series: functional. To be noted: BaF3, 12 h. In a few lines:
as §2

Series [6] is described as follows: Cytotoxicity against human SET2 cells expressing Jak2 V617F mutant after 72 hrs by MTS assay. To be noted: SET-2, 72 h. It is filed as functional. (Tetrazolium dyes change colour on reduction, which living cells bring about.)
A short description of series [7]: Cytotoxicity against mouse BA/F3 cells expressing TEL-Jak1 after 72 hrs by MTS assay. It is filed as functional. To be noted: BaF3, 72 h. In outline:
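BaF3 cells transfected with the kinase domain of Jak1, Jak3 or Tyk2 (TEL fusions). Growth inhibition measured as the counter-screen for cellular selectivity.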

Series [8] has as its target Serine/threonine-protein kinase SIK1 (Homo sapiens, UniProt P57059). Nature of the series: Inhibition of human SIK. In outline: (§3)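 Panel of 82 kinases. Radiometric filter-binding assay with ATP at or near Km. Compound tested at 0.01, 0.10 and 1.0 μM. Values expressed as minimum possible fold selectivity against Jak2.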
A further series has as its target LIM domain kinase 1 (Homo sapiens, UniProt P53667). In words: Inhibition of human LIMK1. In outline: as §3
A further series concerns the target Aurora kinase A (Homo sapiens, UniProt O14965). In words: Inhibition of human aurora A kinase. In a few lines:
as §3

In series [9] the target is Vascular endothelial growth factor receptor 3 (Homo sapiens, UniProt P35916). Nature of the series: Inhibition of human Flt4. In outline: as §3
Vascular endothelial growth factor receptor 3, sequence (P35916 whole entry): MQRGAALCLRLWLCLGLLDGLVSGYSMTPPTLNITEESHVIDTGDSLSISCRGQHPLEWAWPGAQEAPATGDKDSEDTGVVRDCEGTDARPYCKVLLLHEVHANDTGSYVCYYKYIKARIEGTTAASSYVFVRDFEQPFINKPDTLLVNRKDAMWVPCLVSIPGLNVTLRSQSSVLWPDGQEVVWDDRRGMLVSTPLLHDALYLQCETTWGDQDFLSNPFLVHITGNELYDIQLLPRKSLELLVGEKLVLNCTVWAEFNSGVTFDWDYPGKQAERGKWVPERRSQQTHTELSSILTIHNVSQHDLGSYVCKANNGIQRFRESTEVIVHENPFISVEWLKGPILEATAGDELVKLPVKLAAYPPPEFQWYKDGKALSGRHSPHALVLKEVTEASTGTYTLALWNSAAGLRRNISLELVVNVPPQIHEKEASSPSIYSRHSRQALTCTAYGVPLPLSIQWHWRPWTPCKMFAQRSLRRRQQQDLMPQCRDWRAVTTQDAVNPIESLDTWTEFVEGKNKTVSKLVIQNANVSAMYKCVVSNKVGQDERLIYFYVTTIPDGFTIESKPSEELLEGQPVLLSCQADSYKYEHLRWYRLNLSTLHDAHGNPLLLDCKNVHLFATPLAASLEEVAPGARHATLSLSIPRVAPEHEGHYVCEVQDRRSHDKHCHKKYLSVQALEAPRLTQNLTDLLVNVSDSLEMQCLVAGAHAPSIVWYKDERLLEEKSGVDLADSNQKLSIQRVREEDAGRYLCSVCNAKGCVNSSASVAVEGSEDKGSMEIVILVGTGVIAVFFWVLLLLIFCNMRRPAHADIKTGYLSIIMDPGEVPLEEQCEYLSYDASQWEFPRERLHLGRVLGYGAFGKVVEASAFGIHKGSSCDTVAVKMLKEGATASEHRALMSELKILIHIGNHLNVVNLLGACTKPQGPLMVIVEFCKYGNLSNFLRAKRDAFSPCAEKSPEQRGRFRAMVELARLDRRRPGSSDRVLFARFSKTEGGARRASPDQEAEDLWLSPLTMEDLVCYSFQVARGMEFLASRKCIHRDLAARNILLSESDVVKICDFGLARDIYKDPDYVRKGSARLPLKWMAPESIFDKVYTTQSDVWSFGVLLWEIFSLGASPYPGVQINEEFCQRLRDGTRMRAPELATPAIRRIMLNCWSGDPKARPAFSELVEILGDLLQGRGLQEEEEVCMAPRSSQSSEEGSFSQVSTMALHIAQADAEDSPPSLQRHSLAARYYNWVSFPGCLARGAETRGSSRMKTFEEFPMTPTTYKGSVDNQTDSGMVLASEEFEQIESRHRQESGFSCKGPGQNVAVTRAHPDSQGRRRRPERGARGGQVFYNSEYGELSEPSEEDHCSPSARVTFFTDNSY
Series [10] addresses High affinity nerve growth factor receptor (Homo sapiens, UniProt P04629). In words: Inhibition of human TrkA. In a few lines: as §3
For series [11], the target named is T1, Tyrosine-protein kinase JAK3 (Homo sapiens, UniProt P52333).
T1 sequence (P52333 whole entry): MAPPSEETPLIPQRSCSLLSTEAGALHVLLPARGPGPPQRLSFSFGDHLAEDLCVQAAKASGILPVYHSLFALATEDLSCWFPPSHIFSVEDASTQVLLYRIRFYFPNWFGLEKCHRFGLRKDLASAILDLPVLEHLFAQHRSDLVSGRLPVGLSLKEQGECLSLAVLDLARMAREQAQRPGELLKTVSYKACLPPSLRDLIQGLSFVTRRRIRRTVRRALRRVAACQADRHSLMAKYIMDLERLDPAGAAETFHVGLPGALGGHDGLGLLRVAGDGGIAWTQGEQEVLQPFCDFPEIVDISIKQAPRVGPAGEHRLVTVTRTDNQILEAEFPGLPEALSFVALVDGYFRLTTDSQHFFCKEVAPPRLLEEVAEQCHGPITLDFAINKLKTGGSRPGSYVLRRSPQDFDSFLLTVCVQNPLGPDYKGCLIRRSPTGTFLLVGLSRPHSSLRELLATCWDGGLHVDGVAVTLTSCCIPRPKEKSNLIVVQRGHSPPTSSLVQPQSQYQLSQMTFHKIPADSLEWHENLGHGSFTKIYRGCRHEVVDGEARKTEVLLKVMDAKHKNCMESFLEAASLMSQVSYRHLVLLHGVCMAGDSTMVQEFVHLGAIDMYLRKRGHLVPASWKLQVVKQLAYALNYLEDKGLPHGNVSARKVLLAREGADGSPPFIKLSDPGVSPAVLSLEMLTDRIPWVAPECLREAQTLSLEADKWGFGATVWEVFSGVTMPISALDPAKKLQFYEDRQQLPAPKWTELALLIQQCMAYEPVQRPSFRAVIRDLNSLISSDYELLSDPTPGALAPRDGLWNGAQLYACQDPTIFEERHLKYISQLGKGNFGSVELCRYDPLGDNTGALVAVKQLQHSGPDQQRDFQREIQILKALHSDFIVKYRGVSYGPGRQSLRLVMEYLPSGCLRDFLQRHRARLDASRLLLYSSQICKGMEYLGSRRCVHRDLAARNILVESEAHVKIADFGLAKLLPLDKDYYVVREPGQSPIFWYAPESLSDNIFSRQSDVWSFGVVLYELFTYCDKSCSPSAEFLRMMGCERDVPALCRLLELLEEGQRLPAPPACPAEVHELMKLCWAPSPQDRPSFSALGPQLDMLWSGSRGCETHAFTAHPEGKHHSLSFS
In words: Inhibition of human JAK3. In a few lines: as §3

Series [12] concerns the target Tyrosine-protein kinase ABL1 (Homo sapiens, UniProt P00519). Nature of the series: Inhibition of human Abl. In outline:
as §3

For series [13], the target named is Tyrosine-protein kinase Fgr (Homo sapiens, UniProt P09769). In words: Inhibition of human Fgr. In a few lines:
as §3

The nature of series [14]: Half life in beagle dog at 10 mg/kg, po. Type of series: ADME, organism-based, Canis lupus familiaris. The arrangement: dose 10 mg/kg, route oral. To be noted: in vivo. In outline: (§4)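 Male beagle dogs. Oral dose 10 mg/kg in 0.1% HPMC, pH 2. IV dose 2.5 mg/kg in 20% TEG/D5W. […] Clearance, Vdss, half-life and oral bioavailability (F%) derived from the plasma profiles.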

Series [15] is described as follows: Volume of distribution at steady state in beagle dog at 2.5 mg/kg, iv. The arrangement: dose 2.5 mg/kg, route intravenous. It is filed as ADME, organism-based, Canis lupus familiaris. To be noted: in vivo, read-out: Vdss. In a few lines: as §4
The next series relates to Canis familiaris. In words: AUC (0 to 12 hrs) in beagle dog at 10 mg/kg, po. Type of series: ADME, organism-based, Canis lupus familiaris, Plasma. The arrangement: time < 12 hr, dose 10 mg/kg, route oral. To be noted: in vivo. In a few lines: as §4
A short description of series [16]: Clearance in Wistar rat at 10 mg/kg, po and 3 mg/kg, iv. Type of series: ADME, organism-based. To be noted: in vivo. In outline:
(§5)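 Rat pharmacokinetics. Oral dose 10 mg/kg in 0.1% HPMC. IV dose 3 mg/kg in 40% DMA/40% PEG/20% saline. Clearance, half-life, Vdss and oral bioavailability derived from the plasma profiles.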

Series [17] in a line: Oral bioavailability in Wistar rat at 10 mg/kg. It is filed as ADME, organism-based. To be noted: in vivo. In a few lines: as §5
The target in series [18] is T1, Tyrosine-protein kinase JAK3. In words: Inhibition of Jak3 (unknown origin).
Series [19] is described as follows: Antitumor activity against human UKE1 cells xenografted in SCID mouse assessed as tumor growth inhibition at 10 mg/kg, po bid administered for 14 days measured on day 28. It is filed as functional. To be noted: read-out: TGI. In outline:
as §1

The structures appear in SMILES notation.

Aurora kinase A, sequence (O14965 whole entry): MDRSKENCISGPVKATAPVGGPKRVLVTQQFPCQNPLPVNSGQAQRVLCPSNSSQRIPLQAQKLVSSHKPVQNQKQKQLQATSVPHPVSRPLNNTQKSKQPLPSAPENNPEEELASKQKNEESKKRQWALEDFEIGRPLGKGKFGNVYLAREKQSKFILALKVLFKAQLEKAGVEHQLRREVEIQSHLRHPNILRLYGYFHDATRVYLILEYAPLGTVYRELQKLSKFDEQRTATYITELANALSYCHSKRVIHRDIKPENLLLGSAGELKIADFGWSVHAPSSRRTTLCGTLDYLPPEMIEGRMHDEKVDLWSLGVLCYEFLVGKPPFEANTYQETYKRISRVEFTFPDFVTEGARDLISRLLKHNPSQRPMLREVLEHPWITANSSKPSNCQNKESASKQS
Serine/threonine-protein kinase SIK1, sequence (P57059 whole entry, the tested form may be a part): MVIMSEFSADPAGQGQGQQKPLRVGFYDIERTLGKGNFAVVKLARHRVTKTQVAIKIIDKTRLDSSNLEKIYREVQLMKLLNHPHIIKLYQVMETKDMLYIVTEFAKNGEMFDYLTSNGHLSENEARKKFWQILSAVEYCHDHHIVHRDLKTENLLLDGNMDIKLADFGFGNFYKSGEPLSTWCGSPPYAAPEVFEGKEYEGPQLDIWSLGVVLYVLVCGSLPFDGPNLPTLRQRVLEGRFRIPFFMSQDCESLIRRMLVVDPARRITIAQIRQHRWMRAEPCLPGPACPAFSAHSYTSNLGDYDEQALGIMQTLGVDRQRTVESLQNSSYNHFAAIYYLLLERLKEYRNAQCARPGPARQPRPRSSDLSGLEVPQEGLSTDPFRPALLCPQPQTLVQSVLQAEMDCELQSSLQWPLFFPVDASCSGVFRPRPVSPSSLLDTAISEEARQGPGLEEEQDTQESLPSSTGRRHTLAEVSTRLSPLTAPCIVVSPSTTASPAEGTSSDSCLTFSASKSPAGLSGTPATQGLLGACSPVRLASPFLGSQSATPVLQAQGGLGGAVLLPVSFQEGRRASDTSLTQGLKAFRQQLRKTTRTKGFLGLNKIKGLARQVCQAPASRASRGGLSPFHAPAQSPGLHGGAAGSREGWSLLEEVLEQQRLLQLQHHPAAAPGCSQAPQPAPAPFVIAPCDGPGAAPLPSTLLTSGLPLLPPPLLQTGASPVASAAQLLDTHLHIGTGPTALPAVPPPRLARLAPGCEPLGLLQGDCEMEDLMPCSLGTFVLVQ
High affinity nerve growth factor receptor, sequence (P04629 whole entry): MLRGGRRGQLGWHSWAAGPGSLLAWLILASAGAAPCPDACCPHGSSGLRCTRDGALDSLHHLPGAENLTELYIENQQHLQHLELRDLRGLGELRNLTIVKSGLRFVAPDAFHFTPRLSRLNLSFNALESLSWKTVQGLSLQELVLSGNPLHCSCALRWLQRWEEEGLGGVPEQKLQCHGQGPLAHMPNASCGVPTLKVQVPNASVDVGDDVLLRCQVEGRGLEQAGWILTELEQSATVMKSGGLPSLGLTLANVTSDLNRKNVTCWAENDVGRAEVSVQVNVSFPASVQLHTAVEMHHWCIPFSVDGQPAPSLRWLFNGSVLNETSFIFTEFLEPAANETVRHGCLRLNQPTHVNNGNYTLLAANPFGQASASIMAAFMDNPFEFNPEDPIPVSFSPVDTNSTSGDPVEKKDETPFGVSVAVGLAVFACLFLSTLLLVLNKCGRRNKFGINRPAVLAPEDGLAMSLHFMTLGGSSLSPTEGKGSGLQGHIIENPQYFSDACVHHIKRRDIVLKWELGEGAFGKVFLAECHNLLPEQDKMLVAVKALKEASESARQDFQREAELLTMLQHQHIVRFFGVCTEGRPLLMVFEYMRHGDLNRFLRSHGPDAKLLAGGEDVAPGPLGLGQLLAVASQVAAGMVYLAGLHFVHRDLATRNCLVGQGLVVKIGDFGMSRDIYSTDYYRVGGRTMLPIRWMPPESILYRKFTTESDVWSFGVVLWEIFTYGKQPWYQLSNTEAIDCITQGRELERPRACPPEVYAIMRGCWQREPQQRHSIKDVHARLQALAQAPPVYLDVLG
Tyrosine-protein kinase ABL1, sequence (P00519 whole entry): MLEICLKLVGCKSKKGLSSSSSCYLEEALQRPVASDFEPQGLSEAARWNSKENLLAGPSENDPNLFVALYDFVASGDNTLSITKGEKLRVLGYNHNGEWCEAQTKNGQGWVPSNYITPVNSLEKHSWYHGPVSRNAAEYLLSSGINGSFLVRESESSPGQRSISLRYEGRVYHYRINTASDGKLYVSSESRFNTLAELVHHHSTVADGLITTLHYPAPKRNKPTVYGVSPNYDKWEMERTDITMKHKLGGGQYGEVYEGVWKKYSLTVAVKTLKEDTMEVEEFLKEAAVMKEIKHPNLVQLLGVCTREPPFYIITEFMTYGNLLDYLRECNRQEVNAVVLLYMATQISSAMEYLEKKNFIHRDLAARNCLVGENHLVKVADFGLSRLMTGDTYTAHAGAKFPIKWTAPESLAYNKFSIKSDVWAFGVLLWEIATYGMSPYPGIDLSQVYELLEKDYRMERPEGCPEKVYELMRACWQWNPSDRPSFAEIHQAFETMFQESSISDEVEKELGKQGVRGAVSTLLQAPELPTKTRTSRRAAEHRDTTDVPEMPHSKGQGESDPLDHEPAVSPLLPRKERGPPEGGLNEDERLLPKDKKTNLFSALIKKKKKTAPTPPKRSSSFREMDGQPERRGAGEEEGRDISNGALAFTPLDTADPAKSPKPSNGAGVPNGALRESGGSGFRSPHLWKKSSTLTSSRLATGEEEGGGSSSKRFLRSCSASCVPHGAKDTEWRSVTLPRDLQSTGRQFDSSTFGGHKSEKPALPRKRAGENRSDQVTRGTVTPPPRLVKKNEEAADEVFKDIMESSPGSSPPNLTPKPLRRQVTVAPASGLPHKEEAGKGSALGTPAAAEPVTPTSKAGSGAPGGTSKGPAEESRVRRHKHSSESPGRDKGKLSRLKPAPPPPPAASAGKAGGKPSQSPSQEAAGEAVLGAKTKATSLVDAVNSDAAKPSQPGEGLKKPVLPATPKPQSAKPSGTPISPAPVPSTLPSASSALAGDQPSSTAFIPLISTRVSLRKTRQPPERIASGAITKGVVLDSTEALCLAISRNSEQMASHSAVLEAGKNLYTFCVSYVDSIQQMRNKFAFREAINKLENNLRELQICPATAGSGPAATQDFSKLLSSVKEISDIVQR
Tyrosine-protein kinase Fgr, sequence (P09769 whole entry): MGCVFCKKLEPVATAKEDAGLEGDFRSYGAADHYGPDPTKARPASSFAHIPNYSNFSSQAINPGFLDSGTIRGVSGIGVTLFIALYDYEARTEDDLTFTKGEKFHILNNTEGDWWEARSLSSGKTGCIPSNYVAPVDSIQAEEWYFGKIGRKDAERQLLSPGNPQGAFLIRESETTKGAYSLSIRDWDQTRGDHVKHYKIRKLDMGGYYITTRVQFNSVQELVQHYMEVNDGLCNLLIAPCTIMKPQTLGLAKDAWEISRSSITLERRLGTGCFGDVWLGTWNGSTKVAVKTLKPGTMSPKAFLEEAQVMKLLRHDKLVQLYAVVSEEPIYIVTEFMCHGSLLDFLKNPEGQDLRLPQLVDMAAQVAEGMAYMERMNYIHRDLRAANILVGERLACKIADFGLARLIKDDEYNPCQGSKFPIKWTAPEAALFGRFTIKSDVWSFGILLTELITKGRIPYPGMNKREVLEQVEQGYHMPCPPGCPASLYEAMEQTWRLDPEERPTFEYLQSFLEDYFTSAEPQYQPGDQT

Consider `C[C@H](Nc1nc(Nc2cn(C)cn2)c2cc[nH]c2n1)c1ncc(F)cn1`, for which the Activity with Mus musculus [1] came to 3.1%. Further, the inhibition result with Mus musculus [2] is “Dose-dependent effect”. Besides, the values for the inhibition in vivo at 3 mg/kg in the series with Mus musculus [3] and in the series with Mus musculus [4] were 30% and 80%, respectively. In addition, the figures for the inhibition in vivo at 10 mg/kg (in the series on Mus musculus [5]; in [19]) were 50% and 77%, respectively. For the same molecule, the GI50 (in general, the concentration that inhibits growth by half) in series [6] was determined as 14 nM; in series [7], 220 nM. Also, the IC50 (commonly the point on the concentration scale where inhibition reaches its midpoint) is 190 nM in [8]; 63 nM at LIM domain kinase 1; 58 nM against Aurora kinase A; 40 nM in series [9]; 35 nM in series [10]; 35 nM in series [11]. Besides, the 50% inhibitory concentration (IC50) in series [12] was determined as 25 nM; in series [13] it was 33 nM; in series [18], 220 nM. Further, in series [14], the half-life (as a rule, the time in which the quantity being followed falls by half) was 456 min. In addition, the Vd in [15] was 1.9 L/kg. The exposure (AUC) – broadly, concentration integrated over time – in the series with Canis familiaris stood at 45 µM·h. The same molecule gave a clearance in series [16] of 36 mL/min/kg. Further, the bioavailability (as a rule, dose-corrected exposure relative to a reference, in per cent) in series [17] turned out to be 64%.

The values are drawn from ChEMBL document CHEMBL3112447, “Discovery of 1-methyl-1H-imidazole derivatives as potent Jak2 inhibitors” (J Med Chem, 2014).
